The target in this test is T1, Neuropeptide Y receptor type 5 (Homo sapiens, UniProt Q15761).
T1 sequence (Q15761 whole entry): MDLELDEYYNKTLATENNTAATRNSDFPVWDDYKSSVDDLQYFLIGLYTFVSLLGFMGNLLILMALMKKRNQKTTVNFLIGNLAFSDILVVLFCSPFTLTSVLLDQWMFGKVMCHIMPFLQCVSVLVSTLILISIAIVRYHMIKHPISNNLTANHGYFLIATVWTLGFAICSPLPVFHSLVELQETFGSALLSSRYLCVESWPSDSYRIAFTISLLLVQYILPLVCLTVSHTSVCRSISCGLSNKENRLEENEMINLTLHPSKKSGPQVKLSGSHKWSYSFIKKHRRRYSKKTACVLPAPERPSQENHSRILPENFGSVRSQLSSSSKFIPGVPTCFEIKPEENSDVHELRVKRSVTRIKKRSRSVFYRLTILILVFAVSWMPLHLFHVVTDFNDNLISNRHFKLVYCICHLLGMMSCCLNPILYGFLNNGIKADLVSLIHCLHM
Briefly: Affinity for human neuropeptide Y receptor Y5, binding was evaluated in an in vitro radioligand [125I]PYY binding assay. The method in brief: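 HEK 293 cells expressing human Y5 receptor, harvested in PBS and homogenized in sucrose buffer; membranes washed by repeated 48000g spins and resuspended in MEM/Earle's assay buffer (25 mM HEPES, 0.1% BSA, STI, Pefabloc, pH 7.4). Membranes (200 µg tissue) incubated with compounds and 0.15 nM [125I]PYY, 2 h at 30 °C. Nonspecific binding defined with 1 µM PYY. Filtration read-out; IC50 by nonlinear regression, averaging at least two 6-point curves.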

The structures appear in SMILES notation. A value given as a limit tells only on which side of the number the result lay.

Broadly, the IC50 is the point on the concentration scale where inhibition reaches its midpoint.

In turn, `Cc1nc(N)c2[nH]c(-c3ccccc3)cc2n1` showed a half-maximal inhibitory concentration (IC50) of 3100 nM.
As to `Cc1nc(N2CCCCC2)c2nc(CSc3ccc(Cl)cc3)cc-2[nH]1`, the concentration for half-maximal inhibition (IC50) was determined as 670 nM.
Molecule `Cc1nc(N2CCCCC2)c2[nH]c(-c3ccc(-c4ccccc4)cc3)cc2n1` yielded a 50% inhibitory concentration (IC50) of 1400 nM.
The same measure for `Cc1nc(C2CCCCC2)c2[nH]c(-c3ccccc3)cc2n1`: 8200 nM.
`Cc1nc(N2CCCCC2CCO)c2[nH]c(-c3ccccc3)cc2n1` (stereo not drawn) showed an IC50 of 730 nM.
Take `Cc1nc(N2CCCCCC2)c2[nH]c(-c3ccccc3)cc2n1`: the concentration for half-maximal inhibition (IC50) worked out at 1.8 nM.
The same measure for `Cc1nc(N2CCCCC2)c2[nH]c(-c3cccc(C(F)(F)F)c3)cc2n1`: less than 0.1 nM; for `Cc1nc2cc(-c3ccccc3)nc-2c(N(C)Cc2ccco2)[nH]1`: 52 nM.

These data come from ChEMBL document CHEMBL1133512, “Structure-activity relationships of a series of pyrrolo[3,2-d]pyrimidine derivatives and related compounds as neuropeptide Y5 receptor antagonists” (J Med Chem, 2000).
